Where “and” joins values, the source holds several entries; their conditions need not be identical. Identical values can stand only once. Inconclusive results are not listed. Calls of active or inactive are those of the source.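 Rule for the calls: active = fitted dose curve passes 500% activation at or below the top valid tested dose; inconclusive = no clear call, values can overlap the other calls; inactive = the rest, opposite-direction activity included.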
Columns and labels:
[1] = system: U2OS HRE-luciferase reporter, iron medium, luminescence; assay: HRE-luciferase activation under added iron, dose response, mechanism study for HIF activator project, cell-based, iron medium, luminescence, U2OS, dry powder (AID 493228)
How it was run: (§1)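 system = U2OS 3×HRE-luciferase reporter cells | input = 6,000 cells/well | compound = 8 concentrations, 3-fold spacing | technique = luciferase luminescence with Steady-Glo reagent | buffer or medium = medium supplemented with ferric nitrate, 50 µM final | timing = 24 h cell plating, 24 h compound exposure, 37 °C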

[2] = as above; conditions: U2OS HRE-luciferase reporter, iron medium, luminescence; at 38 µM (top of the series)
How it was run: as §1

Compound | AC50 [1] | activation [2]
Cc1ccc(CNc2nc(-c3ccccn3)nnc2-c2ccccc2)cc1C | 13.6 µM | 
CC(Nc1nc(-c2ccccn2)nnc1-c1ccccc1)c1ccccc1 (stereo not given) | 23.2 µM | 
c1ccc(-c2nnc(-c3ccccn3)nc2NCc2ccccn2)cc1 | 27.7 µM | 
O=C(Nc1nc(-c2ccccc2)cs1)c1cc(-c2ccccc2)on1 |  | -5.37% (inactive)
c1ccc(-c2nnc(-c3ccccn3)nc2NCCN2CCOCC2)cc1 | 31.7 µM | 
Oc1ccc(CN2CCc3ccccc3C2)c2cccnc12 |  | -88.2% (inactive) and -90.7% (inactive)
c1ccc(-c2nnc(-c3ccccn3)nc2NCC2CCCCC2)cc1 | 18.2 µM | 
Cn1c(-c2ccccc2)cnc1Nc1nc(-c2ccccn2)nnc1-c1ccccc1 |  | -7.02% (inactive)
O=C(c1cc(-c2ccccc2)on1)N1CCC(N2CCCC2)CC1 |  | 0.413% (inactive)
Clc1cccc(CNc2nc(-c3ccccn3)nnc2-c2ccccc2)c1 | 17.9 µM | 
O=C(Nc1cn2ccccc2n1)c1cc(-c2ccccc2)on1 |  | 36% (inactive)
Cc1ccc(NC(=O)c2cc(-c3ccccc3)on2)cn1 |  | -1.64% (inactive)
C[C@@H](Nc1nc(-c2ccccn2)nnc1-c1ccccc1)C1CCCCC1 |  | 419% (inactive)
CC(C)(C)OC(=O)N1CCN(Cc2ccc(O)c3ncccc23)CC1 |  | 10.8% (inactive)
CC(C)(C)CCNc1nc(-c2ccccn2)nnc1-c1ccccc1 | 17 µM and 16.2 µM | 
Cn1c(NC(=O)c2cc(-c3ccccc3)on2)nc2ccccc21 |  | 4.17% (inactive)
c1ccc(-c2nnc(-c3ccccn3)nc2Nc2cnc3ccccc3n2)cc1 |  | 299% (inactive)
c1ccc(-c2nnc(-c3ccccn3)nc2NCCc2ccccn2)cc1 |  | 460% (inactive)
c1ccc(CCNc2nc(-c3ccccn3)nnc2-c2ccccc2)cc1 | 20.9 µM | 
c1ccc(-c2cccc(CNc3nc(-c4ccccn4)nnc3-c3ccccc3)c2)cc1 |  | 113% (inactive)
N#CC1(c2ccccc2)CCN(Cc2ccc(O)c3ncccc23)CC1 |  | 10.5% (inactive)
c1ccc(-c2nnc(-c3ccccn3)nc2NCC2CCOCC2)cc1 |  | 226% (inactive)
Oc1ccc(CNC2Cc3ccccc3C2)c2cccnc12 |  | -87.7% (inactive)
c1ccc(-c2nnc(-c3ccccn3)nc2NCC2CC2)cc1 |  | 392% (inactive)
CC1CN(Cc2ccc(O)c3ncccc23)CC(C)O1 (stereo not given) |  | -85.2% (inactive)
O=C(NCCCCO)c1cc(-c2ccccc2)on1 | 2.72 µM | 
OCC1CCN(Cc2ccc(O)c3ncccc23)CC1 |  | -91.5% (inactive)

Compound | AC50 [1] | activation [2]
O=C(Nc1ncc2ccccc2n1)c1cc(-c2ccccc2)on1 |  | 196% (inactive)
c1ccc(-c2nnc(-c3ccccn3)nc2NCCCN2CCOCC2)cc1 |  | 168% (inactive)
O=C(NC1Cc2ccccc2C1)c1cc(-c2ccccc2)on1 |  | 175% (inactive)
C[C@H](Nc1nc(-c2ccccn2)nnc1-c1ccccc1)C1CCCCC1 | 18.9 µM | 
Cc1ccc(CNC(=O)c2cc(-c3ccccc3)on2)cc1 |  | 13.2% (inactive)
CN1CCN(c2nc(-c3ccccn3)nnc2-c2ccccc2)CC1 |  | 315% (inactive)
O=C(Nc1nc2ccccc2s1)c1cc(-c2ccccc2)on1 |  | 22.7% (inactive)
O=C(NCCCO)c1cc(-c2ccccc2)on1 | 7.47 µM | 
CN(C)CCNC(=O)c1cc(-c2ccccc2)on1 |  | 36.8% (inactive)
C[C@@H](Nc1nc(-c2ccccn2)nnc1-c1ccccc1)c1ccccc1 | 20.7 µM | 
O=C(NCCCn1ccnc1)c1cc(-c2ccccc2)on1 | 6.23 µM | 
c1ccc(-c2nnc(-c3ccccn3)nc2NCc2cccnc2)cc1 |  | 402% (inactive)
Cc1cccc(CNc2nc(-c3ccccn3)nnc2-c2ccccc2)c1 | 17.3 µM | 
C=CCNc1nc(-c2ccccn2)nnc1-c1ccccc1 |  | 288% (inactive)
c1ccc(-c2nnc(-c3ccccn3)nc2Nc2nc3ccccc3s2)cc1 |  | -17.3% (inactive)
OCCCNc1nc(-c2ccccn2)nnc1-c1ccccc1 |  | 310% (inactive)
COc1cccc(CNc2nc(-c3ccccn3)nnc2-c2ccccc2)c1 | 22.8 µM | 
CC(C)(C)CCNC(=O)c1cc(-c2ccccc2)on1 | 23.1 µM | 
c1ccc(-c2nnc(-c3ccccn3)nc2N2CCC(c3ccccc3)C2)cc1 (stereo not given) |  | 313% (inactive)
CCCCNC(=O)c1cc(-c2ccccc2)on1 | 7.93 µM | 
Oc1ccc(CN2CCC3CCCCC3C2)c2cccnc12 (stereo not given) |  | -92.3% (inactive)
O=C(c1cc(-c2ccccc2)on1)N1CCC(N2CCOCC2)CC1 |  | 9.93% (inactive)
CN1CCN(C(=O)c2cc(-c3ccccc3)on2)CC1 |  | 4.95% (inactive)
COc1ccc(CNc2nc(-c3ccccn3)nnc2-c2ccccc2)cc1 | 14.3 µM | 
c1ccc(-c2csc(Nc3nc(-c4ccccn4)nnc3-c3ccccc3)n2)cc1 |  | 73.9% (inactive)
CN(C)c1nc(-c2ccccn2)nnc1-c1ccccc1 |  | 80.9% (inactive)
CC(C)(C)c1ccc(CNc2nc(-c3ccccn3)nnc2-c2ccccc2)cc1 |  | 246% (inactive)

Compound | AC50 [1] | activation [2]
O=C(NC1CCc2ccccc2C1)c1cc(-c2ccccc2)on1 (stereo not given) |  | 2.06% (inactive)
c1ccc(-c2cnc(Nc3nc(-c4ccccn4)nnc3-c3ccccc3)s2)cc1 |  | -26.9% (inactive)
Cc1ccccc1CNC(=O)c1cc(-c2ccccc2)on1 |  | 40.9% (inactive)
O=C(c1cc(-c2ccccc2)on1)N1CCN(c2ccncc2)CC1 |  | -9.52% (inactive)
c1ccc(-c2nnc(Nc3nc(-c4ccccn4)nnc3-c3ccccc3)s2)cc1 |  | 67% (inactive)
c1ccc(-c2nnc(-c3ccccn3)nc2N2CCC(C3CCCCC3)C2)cc1 (stereo not given) |  | 17.7% (inactive)
O=C(Nc1nnc(-c2ccccc2)s1)c1cc(-c2ccccc2)on1 |  | -5.78% (inactive)
O=C(NCc1ccccc1)c1cc(-c2ccccc2)on1 |  | 65.7% (inactive)
c1ccc(CNc2nc(-c3ccccn3)nnc2-c2ccccc2)cc1 | 17 µM | 
O=C(NCCN1CCOCC1)c1cc(-c2ccccc2)on1 | 12.4 µM | 
O=C(NCCCN1CCOCC1)c1cc(-c2ccccc2)on1 | 12 µM | 
O=C(Nc1cnc2ccccc2c1)c1cc(-c2ccccc2)on1 |  | 26% (inactive)
Cn1c(-c2ccccc2)cnc1NC(=O)c1cc(-c2ccccc2)on1 |  | 23.2% (inactive)
Cc1cccc(Nc2nc(-c3ccccn3)nnc2-c2ccccc2)n1 |  | 306% (inactive)
Cc1ccc(Nc2nc(-c3ccccn3)nnc2-c2ccccc2)cn1 |  | 473% (inactive)
c1ccc(-c2nnc(-c3ccccn3)nc2N2CCC(N3CCOCC3)CC2)cc1 | 36 µM | 
O=C(NCC1CC1)c1cc(-c2ccccc2)on1 | 7.37 µM | 
Oc1ccc(CNC2CCc3ccccc32)c2cccnc12 (stereo not given) |  | -90.3% (inactive)
O=C(Nc1ccc2ccccc2n1)c1cc(-c2ccccc2)on1 |  | 10.3% (inactive)
O=C(Nc1ncc(-c2ccccc2)o1)c1cc(-c2ccccc2)on1 |  | 22.7% (inactive)
c1ccc(-c2ccc(CNc3nc(-c4ccccn4)nnc3-c3ccccc3)cc2)cc1 | 9.24 µM | 
COc1ccccc1N1CCN(Cc2ccc(O)c3ncccc23)CC1 |  | -77.4% (inactive)
Cc1ccccc1CNc1nc(-c2ccccn2)nnc1-c1ccccc1 | 25 µM | 
O=C(NCCN1CCCCC1)c1cc(-c2ccccc2)on1 |  | 64.1% (inactive)
Oc1ccc(CN2CCC(Cc3ccccc3)CC2)c2cccnc12 |  | 27% (inactive)
Cc1cccc(NC(=O)c2cc(-c3ccccc3)on2)n1 |  | 47.5% (inactive)

Reference: PubChem BioAssay AID493228 (Broad Institute, 2011)
